Results reported in ChEMBL document CHEMBL3616441, “Discovery of a Selective and CNS Penetrant Negative Allosteric Modulator of Metabotropic Glutamate Receptor Subtype 3 with Antidepressant and Anxiolytic Activity in Rodents” (J Med Chem, 2015).
Activity calls are given as the source filed them. No cut-off for these calls is given here.

What was measured:
Plasma [1] = test: Fraction unbound in rat plasma; assay type: ADME, cell-free
[2] = Plasma clearance in rat at 0.2 mg/kg, iv administered as cassette dose; assay type: ADME, organism-based
Brain [3] = test: Fraction unbound in rat brain; assay type: ADME, tissue-based
[4] = target: Metabotropic glutamate receptor 5 (Rattus norvegicus, UniProt P31424); test: Modulation of rat mGlu5 receptor assessed as calcium mobilization by cell based fluorescence assay; assay type: functional
Outline: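 Calcium mobilization assay with fluorescence read-out in cells expressing mGlu5; full concentration-response curves; % Glu Max is the amplitude of response with 30 μM test compound as a percentage of the maximal response to 100 μM glutamate; values averaged over n-3.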

[5] = Volume of distribution at steady state in rat at 0.2 mg/kg, iv administered as cassette dose; assay type: ADME, organism-based; settings: in vivo, read-out: Vdss
[6] = Half life in rat at 0.2 mg/kg, iv administered as cassette dose; assay type: ADME, organism-based; settings: in vivo
[7] = target: Metabotropic glutamate receptor 3 (Rattus norvegicus, UniProt P31422); test: Negative allosteric modulation of rat mGlu3 receptor assessed as calcium mobilization by cell based fluorescence assay; assay type: functional
Outline: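 Cell line stably expressing rat mGlu3 with the promiscuous G-protein Gα15. Calcium mobilization with fluorescence read-out, inhibition of the glutamate response. Full concentration-response curves, top concentration 30 μM. % Glu Max is the response with 30 μM test compound as a percentage of the maximal response to 100 μM glutamate. Values averaged over n-3.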

[8] = target: Metabotropic glutamate receptor 3 (Rattus norvegicus) (UniProt P31422); test: Negative allosteric modulation of rat mGlu3 receptor assessed as amplitude response at 30 uM relative to glutamate
Outline: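 Calcium mobilization in cell line stably expressing rat mGlu3 with promiscuous Gα15; fluorescence read-out; amplitude of glutamate response with 30 μM test compound expressed as percentage of maximal response (100 μM glutamate); average of n = 3.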

[9] = target: Metabotropic glutamate receptor 5 (Rattus norvegicus) (UniProt P31424); test: Positive allosteric modulation of rat mGlu5 receptor assessed as calcium mobilization by cell based fluorescence assay; assay type: functional
[10] = target: Metabotropic glutamate receptor 5 (Rattus norvegicus) (UniProt P31424); test: Modulation of rat mGlu5 receptor assessed as assessed as calcium mobilization at 30 uM by cell based fluorescence assay; assay type: functional
[11] = target: Metabotropic glutamate receptor 5 (Rattus norvegicus) (UniProt P31424); test: Negative allosteric modulation of rat mGlu5 receptor assessed as calcium mobilization by cell based fluorescence assay; assay type: functional
[12] = target: 5-hydroxytryptamine receptor 2B (Homo sapiens) (UniProt P41595); test: Antagonist activity at 5HT2B receptor (unknown origin) up to 10 uM
Brain [13] = test: Fraction unbound in mouse brain; assay type: ADME, tissue-based
[14] = target: 5-hydroxytryptamine receptor 2B (Homo sapiens) (UniProt P41595); test: Agonist activity at 5HT2B receptor (unknown origin) up to 10 uM
[15] = Plasma concentration in mouse at 10 mg/kg, ip after 30 mins; assay type: ADME, organism-based
Outline: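 Single time-point tissue distribution in mice. Dosed IP as a fine microsuspension in 0.1% Tween 80 and 0.5% methyl cellulose in H2O (1 mg/mL). Plasma and brain were sampled 30 min post dose, n = 3.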

[16] = AUC (0 to infinity) in mouse at 10 mg/kg, ip; assay type: ADME, organism-based; set-up: dose 10 mg/kg, time infinity, route intraperitoneal; settings: in vivo
Cytochrome P450 2C9 = Cytochrome P450 2C9 (Homo sapiens, UniProt P11712); test: Inhibition of CYP2C9 in human liver microsomes by cocktail assay; assay type: ADME
Outline: (§1)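 Human liver microsome cocktail incubation with probe substrates for four P450s; inhibition of each isoform measured.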

[17] = Volume of distribution at steady state in rat at 1 mg/kg, iv and 3 mg/kg, po; assay type: ADME, organism-based; settings: in vivo, read-out: Vdss
Outline: (§2)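 Rat IV PK, n = 2, 1.0 mg/kg as solution in 10% EtOH, 50% PEG 400, 40% saline (1 mg/mL); oral arm 3.0 mg/kg as fine microsuspension in 0.1% Tween 80 and 0.5% methyl cellulose in H2O (0.3 mg/mL).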

MDCK [18] = test: Apparent permeability from apical to basolateral side in MDCK cells expressing human MDR1 gene; assay type: ADME, cell-based, Canis lupus familiaris; settings: dog
Outline: (§3)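 Permeability and P-gp efflux measured in MDCK cells transfected with human MDR1 gene.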

[19] = Oral bioavailability in rat at 3 mg/kg; assay type: ADME, organism-based; settings: in vivo
Plasma [20] = test: Fraction unbound in mouse plasma; assay type: ADME, cell-free
Cytochrome P450 2D6 = Cytochrome P450 2D6 (Homo sapiens, UniProt P10635); test: Inhibition of CYP2D6 in human liver microsomes by cocktail assay; assay type: ADME; outline: as §1
in vivo [21] = settings: rat, ip, 10 mg/kg
[22] = target: 5-hydroxytryptamine receptor 2B (Homo sapiens) (UniProt P41595); test: Binding affinity to 5HT2B receptor (unknown origin) at 10 uM by radioligand binding assay
MDCK [23] = test: Apparent permeability from basolateral to apical side in MDCK cells expressing human MDR1 gene; assay type: ADME, cell-based, Canis lupus familiaris; settings: dog; outline: as §3
[24] = Plasma clearance in rat at 1 mg/kg, iv and 3 mg/kg, po; assay type: ADME, organism-based
Outline: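 Rat PK, n = 2 each route. IV: 1.0 mg/kg as solution in 10% EtOH, 50% PEG 400, 40% saline (1 mg/mL). Oral: 3.0 mg/kg as fine microsuspension in 0.1% Tween 80 and 0.5% methyl cellulose in H2O (0.3 mg/mL). Plasma clearance and bioavailability derived from plasma levels.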

[25] = AUC (0 to infinity) in rat at 10 mg/kg, ip; assay type: ADME, organism-based; set-up: dose 10 mg/kg, time infinity, route intraperitoneal; settings: in vivo
Rattus norvegicus [26] = test: Half life in rat at 1 mg/kg, iv and 3 mg/kg, po; assay type: ADME, organism-based; settings: in vivo; outline: as §2
Mus musculus [27] = test: Anxiolytic activity in ip dosed CD1 mouse assessed as inhibition of marble burying behavior after 30 mins; assay type: functional, organism-based
Rattus norvegicus [28] = test: Antidepressant activity in Sprague-Dawley rat assessed as reduction of immobility time at 56.6 mg/kg, ip measured up to 6 mins by forced swim test; assay type: functional, organism-based
Cytochrome P450 1A2 = target: T1, Cytochrome P450 1A2 (Homo sapiens, UniProt P05177); test: Inhibition of CYP1A2 in human liver microsomes by cocktail assay; assay type: ADME
T1 sequence (P05177 whole entry): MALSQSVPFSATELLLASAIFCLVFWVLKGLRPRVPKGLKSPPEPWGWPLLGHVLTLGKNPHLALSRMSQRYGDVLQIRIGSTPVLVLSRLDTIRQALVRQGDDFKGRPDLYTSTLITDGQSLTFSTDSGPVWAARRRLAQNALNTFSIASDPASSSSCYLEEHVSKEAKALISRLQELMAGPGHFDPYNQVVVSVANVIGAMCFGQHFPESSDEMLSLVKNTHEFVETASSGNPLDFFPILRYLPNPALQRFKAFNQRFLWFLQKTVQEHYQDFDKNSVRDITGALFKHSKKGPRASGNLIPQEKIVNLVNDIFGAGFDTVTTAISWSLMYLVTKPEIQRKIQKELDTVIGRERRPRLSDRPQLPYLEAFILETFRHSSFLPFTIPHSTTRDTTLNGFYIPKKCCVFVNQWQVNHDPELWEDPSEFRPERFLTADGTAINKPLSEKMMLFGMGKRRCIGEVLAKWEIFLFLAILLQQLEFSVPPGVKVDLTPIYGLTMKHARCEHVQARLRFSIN

Mus musculus [29] = test: Anxiolytic activity in CD1 mouse assessed as inhibition of marble burying behavior at 56.6 mg/kg, ip after 30 mins; assay type: functional, organism-based
[30] = Cmax in rat at 10 mg/kg, ip; assay type: ADME, organism-based; set-up: dose 10 mg/kg, route intraperitoneal; settings: in vivo
in vivo [31] = settings: mouse, ip, 10 mg/kg
Cytochrome P450 3A4 = Cytochrome P450 3A4 (Homo sapiens, UniProt P08684); test: Inhibition of CYP3A4 in human liver microsomes by cocktail assay; assay type: ADME; outline: as §1
[32] = Cmax in mouse at 10 mg/kg, ip; assay type: ADME, organism-based; set-up: dose 10 mg/kg, route intraperitoneal; settings: in vivo
[33] = target: Metabotropic glutamate receptor 2 (Rattus norvegicus) (UniProt P31421); test: Negative allosteric modulation of rat mGlu2 receptor assessed as calcium mobilization at 30 uM by cell based fluorescence assay; assay type: functional
Outline: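 Rat mGlu2 calcium mobilization assay with fluorescence read-out; full concentration-response curve analysis up to 30 μM top concentration.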

Chain of Metabotropic glutamate receptor 3 (Rattus norvegicus) (P31422 23-879 limits assumed): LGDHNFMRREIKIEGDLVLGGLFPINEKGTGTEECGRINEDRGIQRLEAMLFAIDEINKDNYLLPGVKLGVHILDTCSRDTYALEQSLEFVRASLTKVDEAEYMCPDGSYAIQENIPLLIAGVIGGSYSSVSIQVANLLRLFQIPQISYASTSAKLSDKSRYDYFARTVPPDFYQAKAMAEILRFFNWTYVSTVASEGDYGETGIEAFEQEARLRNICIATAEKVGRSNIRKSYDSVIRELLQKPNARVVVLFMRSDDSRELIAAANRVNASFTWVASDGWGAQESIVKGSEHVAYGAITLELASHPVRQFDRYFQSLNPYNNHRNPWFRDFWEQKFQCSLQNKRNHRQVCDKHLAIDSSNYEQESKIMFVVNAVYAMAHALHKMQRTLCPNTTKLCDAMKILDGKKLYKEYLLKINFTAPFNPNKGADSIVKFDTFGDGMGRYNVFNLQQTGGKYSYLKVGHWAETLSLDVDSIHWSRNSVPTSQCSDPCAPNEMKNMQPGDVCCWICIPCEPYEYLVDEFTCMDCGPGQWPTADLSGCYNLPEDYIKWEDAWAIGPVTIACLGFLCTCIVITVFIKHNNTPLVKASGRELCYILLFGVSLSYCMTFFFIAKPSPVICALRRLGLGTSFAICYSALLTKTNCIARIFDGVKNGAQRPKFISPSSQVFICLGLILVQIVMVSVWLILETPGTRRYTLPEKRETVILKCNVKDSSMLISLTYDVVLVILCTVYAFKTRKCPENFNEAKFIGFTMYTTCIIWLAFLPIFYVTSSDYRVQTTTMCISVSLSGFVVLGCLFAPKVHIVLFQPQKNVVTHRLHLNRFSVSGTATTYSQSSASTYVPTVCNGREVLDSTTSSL
Chain of Metabotropic glutamate receptor 3 (P31422 whole entry): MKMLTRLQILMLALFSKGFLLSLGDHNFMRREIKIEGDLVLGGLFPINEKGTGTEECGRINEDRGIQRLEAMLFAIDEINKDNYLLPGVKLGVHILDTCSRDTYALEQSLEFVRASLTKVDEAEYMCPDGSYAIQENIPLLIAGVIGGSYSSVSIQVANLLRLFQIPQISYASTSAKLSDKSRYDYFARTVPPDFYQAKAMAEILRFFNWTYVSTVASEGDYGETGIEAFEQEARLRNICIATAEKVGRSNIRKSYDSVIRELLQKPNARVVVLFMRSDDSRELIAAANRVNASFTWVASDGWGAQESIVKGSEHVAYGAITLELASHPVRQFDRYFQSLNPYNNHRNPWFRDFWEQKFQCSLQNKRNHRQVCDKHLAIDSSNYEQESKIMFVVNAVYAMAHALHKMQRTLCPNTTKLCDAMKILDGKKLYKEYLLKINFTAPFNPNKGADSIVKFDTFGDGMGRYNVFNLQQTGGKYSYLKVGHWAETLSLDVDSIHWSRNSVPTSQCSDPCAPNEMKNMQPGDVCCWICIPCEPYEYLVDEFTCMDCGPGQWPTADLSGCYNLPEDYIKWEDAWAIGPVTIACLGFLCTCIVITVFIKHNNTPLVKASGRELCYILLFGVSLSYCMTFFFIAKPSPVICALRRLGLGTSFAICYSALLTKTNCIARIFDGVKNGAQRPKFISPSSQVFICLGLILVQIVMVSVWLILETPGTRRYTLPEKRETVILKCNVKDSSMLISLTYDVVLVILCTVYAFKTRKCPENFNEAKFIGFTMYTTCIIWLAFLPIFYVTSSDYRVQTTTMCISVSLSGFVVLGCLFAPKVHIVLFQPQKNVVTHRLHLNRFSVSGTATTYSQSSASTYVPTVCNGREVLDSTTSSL
Chain of Metabotropic glutamate receptor 5 (P31424 whole entry): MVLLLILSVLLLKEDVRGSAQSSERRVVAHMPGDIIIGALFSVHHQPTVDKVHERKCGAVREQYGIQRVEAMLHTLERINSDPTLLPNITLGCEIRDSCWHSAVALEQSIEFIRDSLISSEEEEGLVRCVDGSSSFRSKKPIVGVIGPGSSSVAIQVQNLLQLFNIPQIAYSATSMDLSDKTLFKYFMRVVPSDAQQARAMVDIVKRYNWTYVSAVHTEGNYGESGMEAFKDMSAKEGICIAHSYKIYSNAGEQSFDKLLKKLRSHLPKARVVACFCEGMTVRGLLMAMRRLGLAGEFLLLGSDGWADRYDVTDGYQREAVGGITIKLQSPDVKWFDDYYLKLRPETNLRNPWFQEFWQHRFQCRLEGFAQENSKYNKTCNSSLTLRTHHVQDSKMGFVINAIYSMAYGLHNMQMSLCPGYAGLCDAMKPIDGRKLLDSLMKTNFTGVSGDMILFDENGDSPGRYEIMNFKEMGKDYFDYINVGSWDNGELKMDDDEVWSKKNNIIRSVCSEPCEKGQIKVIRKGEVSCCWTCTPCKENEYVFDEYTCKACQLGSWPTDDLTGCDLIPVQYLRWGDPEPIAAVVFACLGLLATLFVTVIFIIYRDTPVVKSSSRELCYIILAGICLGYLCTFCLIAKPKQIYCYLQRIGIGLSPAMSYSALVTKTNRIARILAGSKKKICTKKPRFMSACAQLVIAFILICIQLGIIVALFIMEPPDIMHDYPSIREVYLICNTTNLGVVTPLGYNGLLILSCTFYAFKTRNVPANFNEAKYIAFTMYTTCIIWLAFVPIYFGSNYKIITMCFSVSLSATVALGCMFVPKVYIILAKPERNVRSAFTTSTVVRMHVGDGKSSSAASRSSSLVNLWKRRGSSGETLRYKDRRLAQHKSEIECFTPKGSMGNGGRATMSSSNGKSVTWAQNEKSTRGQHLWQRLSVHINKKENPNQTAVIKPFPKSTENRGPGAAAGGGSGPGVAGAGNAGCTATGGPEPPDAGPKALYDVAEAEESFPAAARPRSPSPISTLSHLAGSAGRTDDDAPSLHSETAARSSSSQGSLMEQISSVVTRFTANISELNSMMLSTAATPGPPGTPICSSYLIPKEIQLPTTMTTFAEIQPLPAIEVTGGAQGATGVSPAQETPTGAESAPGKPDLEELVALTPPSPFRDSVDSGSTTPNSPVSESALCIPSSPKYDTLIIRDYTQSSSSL
Chain of 5-hydroxytryptamine receptor 2B (Homo sapiens) (P41595 whole entry): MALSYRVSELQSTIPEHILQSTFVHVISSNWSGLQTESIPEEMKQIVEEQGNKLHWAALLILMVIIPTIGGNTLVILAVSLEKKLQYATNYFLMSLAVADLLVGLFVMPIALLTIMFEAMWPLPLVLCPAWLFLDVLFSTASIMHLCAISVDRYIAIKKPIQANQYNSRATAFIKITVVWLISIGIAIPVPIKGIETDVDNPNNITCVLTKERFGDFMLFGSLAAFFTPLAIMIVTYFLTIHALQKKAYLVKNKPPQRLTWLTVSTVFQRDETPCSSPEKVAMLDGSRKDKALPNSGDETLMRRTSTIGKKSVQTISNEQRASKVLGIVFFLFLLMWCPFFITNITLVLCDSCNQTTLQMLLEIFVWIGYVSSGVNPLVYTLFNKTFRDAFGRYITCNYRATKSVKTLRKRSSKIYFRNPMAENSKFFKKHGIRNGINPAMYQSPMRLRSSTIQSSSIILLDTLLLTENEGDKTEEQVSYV
Chain of Metabotropic glutamate receptor 5 (Rattus norvegicus) (P31424 21-1203 limits assumed): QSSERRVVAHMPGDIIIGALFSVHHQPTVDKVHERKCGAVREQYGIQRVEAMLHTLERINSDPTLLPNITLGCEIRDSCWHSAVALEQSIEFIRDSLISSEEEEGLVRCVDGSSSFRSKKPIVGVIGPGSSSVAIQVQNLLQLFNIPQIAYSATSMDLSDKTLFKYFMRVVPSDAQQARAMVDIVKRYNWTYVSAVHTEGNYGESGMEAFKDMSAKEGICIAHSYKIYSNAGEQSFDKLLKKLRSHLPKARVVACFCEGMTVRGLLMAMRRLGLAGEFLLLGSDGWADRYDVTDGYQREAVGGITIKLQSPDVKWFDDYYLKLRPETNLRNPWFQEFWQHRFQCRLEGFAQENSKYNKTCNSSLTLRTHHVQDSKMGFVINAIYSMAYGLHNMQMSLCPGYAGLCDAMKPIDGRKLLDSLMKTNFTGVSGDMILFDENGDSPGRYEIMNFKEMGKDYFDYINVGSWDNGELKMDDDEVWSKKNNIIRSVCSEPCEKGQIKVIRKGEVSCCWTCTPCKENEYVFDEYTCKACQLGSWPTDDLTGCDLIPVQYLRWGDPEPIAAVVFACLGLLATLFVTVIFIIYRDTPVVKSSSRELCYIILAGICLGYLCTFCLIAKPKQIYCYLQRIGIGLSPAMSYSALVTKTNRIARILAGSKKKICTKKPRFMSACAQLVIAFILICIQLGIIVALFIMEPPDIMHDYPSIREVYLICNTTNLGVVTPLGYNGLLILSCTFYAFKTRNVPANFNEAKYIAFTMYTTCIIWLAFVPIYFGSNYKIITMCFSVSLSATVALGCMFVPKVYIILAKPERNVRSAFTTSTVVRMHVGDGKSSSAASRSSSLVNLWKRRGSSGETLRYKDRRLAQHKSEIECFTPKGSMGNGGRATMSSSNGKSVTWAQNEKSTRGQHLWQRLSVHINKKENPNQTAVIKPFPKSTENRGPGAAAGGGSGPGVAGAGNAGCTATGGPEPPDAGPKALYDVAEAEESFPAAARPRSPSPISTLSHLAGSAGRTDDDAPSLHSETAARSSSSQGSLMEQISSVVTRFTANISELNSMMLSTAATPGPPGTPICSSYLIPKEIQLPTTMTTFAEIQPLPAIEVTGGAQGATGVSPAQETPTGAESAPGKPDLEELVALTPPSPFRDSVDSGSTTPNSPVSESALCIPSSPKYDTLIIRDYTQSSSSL
Chain of Cytochrome P450 2C9 (P11712 whole entry, canonical isoform): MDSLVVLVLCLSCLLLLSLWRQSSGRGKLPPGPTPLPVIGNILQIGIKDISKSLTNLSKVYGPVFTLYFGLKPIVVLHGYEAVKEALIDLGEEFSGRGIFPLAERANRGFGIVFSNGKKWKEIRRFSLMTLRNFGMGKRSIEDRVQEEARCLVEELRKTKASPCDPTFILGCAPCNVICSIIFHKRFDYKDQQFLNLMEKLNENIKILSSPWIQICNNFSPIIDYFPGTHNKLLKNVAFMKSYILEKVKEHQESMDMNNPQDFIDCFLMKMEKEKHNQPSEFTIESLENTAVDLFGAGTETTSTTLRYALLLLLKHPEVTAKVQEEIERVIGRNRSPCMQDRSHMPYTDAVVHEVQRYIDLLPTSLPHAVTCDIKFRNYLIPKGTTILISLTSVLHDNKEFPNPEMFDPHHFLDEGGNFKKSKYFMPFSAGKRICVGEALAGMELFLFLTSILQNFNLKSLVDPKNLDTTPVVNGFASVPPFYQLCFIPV

In the case of `C[C@@H]1CN(c2cncc(C#N)c2)C(=O)c2cc(COc3ccc(Cl)cn3)nn21`, the Fu (Plasma [1]) is reported as 0.078, the clearance [2] is reported as 22 mL/min/kg and the Fu (Brain [3]) is reported as 0.033. The EC50 [4] was > 30 µM, the Vd [5] was 1.4 L/kg and the half-life [6] was 59 min. The IC50 [7] was 0.605 µM and the Activity [8] was 1.08%.

For `C[C@@H]1CN(c2ccc(F)cc2)C(=O)c2cc(COc3ccc(F)cc3)nn21`, the Fu (Plasma [1]) was 0.06, the Activity [9] was “Active” and the clearance [2] was 40 mL/min/kg. For the same compound, the Activity [10] was 87%, the EC50 [4] was 0.092 µM and the Vd [5] was 3.5 L/kg. For the same compound, the half-life [6] was 95 min, the IC50 [7] was 0.462 µM and the Activity [8] was 2.09%.

With `C[C@@H]1CN(c2ccc(F)cc2)C(=O)c2cc(COc3ccc(F)cn3)nn21` the Fu (Plasma [1]) was 0.135, the Activity [11] was “Active” and the clearance [2] was 82 mL/min/kg. The Activity [10] was 46.5%, the EC50 [4] was > 10 µM and the Vd [5] was 6.6 L/kg. For the same compound, the half-life [6] was 88 min, the IC50 [7] was 0.539 µM and the Activity [8] was 1.71%.

In the case of `C[C@@H]1CN(c2cccc(F)c2)C(=O)c2cc(COc3ccc(F)cn3)nn21`, the Fu (Plasma [1]) is reported as 0.094, the Activity [11] is reported as “Active” and the Activity [10] is reported as 9.71%. It also gave an EC50 [4] of 2.72 µM, an IC50 [7] of 0.192 µM and an Activity [8] of 1.44%.

In the case of `C[C@@H]1CN(c2cncc(F)c2)C(=O)c2cc(COc3ccc(Cl)cn3)nn21`, the Fu (Plasma [1]) is reported as 0.092, the clearance [2] is reported as 50 mL/min/kg and the EC50 [4] is reported as > 30 µM. It also gave a Vd [5] of 1.9 L/kg, a half-life [6] of 30 min and an IC50 [7] of 0.481 µM. The Activity [8] was 1.85%.

With `C[C@@H]1CN(c2cccnc2F)C(=O)c2cc(COc3ccc(Cl)cn3)nn21` the Activity [12] was “Active”, the Fu (Brain [13]) was 0.035 and the Activity [14] was “inactive”. It also gave a concentration at 0.5 h [15] of 2.29 µM, an AUC(0-inf) [16] of 7.26 µM·h and a Fu (Plasma [1]) of 0.083. The IC50 (Cytochrome P450 2C9) was 25.6 µM, the Vd [17] was 1.4 L/kg and the Papp (MDCK [18]) was 45 ×10⁻⁶ cm/s. For the same compound, the bioavailability [19] was 60%, the Fu (Plasma [20]) was 0.163 and the IC50 (Cytochrome P450 2D6) was > 30 µM. It also gave a clearance [2] of 37 mL/min/kg, a Tmax (in vivo [21]) of 12.3 min and an inhibition [22] of 65%. For the same compound, the Papp (MDCK [23]) was 49.9 ×10⁻⁶ cm/s, the clearance [24] was 30 mL/min/kg and the Fu (Brain [3]) was 0.052. The AUC(0-inf) [25] was 11.5 µM·h, the EC50 [4] was > 30 µM and the t1/2 (Rattus norvegicus [26]) was 49 min. The Vd [5] was 1.6 L/kg, the inhibition (Mus musculus [27]) was “Dose-dependent effect” and the Activity (Rattus norvegicus [28]) was “Active”. The IC50 (Cytochrome P450 1A2) was > 30 µM, the inhibition (Mus musculus [29]) was “Active” and the Cmax [30] was 4.57 µM. For the same compound, the half-life [6] was 42 min, the Tmax (in vivo [31]) was 30 min and the IC50 (Cytochrome P450 3A4) was > 30 µM. The IC50 [7] was 0.392 µM, the Cmax [32] was 4.48 µM and the Activity [33] was “inactive”. For the same compound, the Activity [8] was 1.71%.

With `C[C@@H]1CN(c2ccccc2F)C(=O)c2cc(COc3ccc(F)cn3)nn21` the Fu (Plasma [1]) was 0.098, the Activity [11] was “Active” and the Activity [10] was 29.1%. For the same compound, the EC50 [4] was > 10 µM, the IC50 [7] was 0.162 µM and the Activity [8] was 1.53%.

With `C[C@@H]1CN(c2cc(F)ccc2F)C(=O)c2cc(COc3ccc(F)cn3)nn21` the Fu (Plasma [1]) was 0.089, the Activity [11] was “Active” and the Activity [10] was 18.8%. For the same compound, the EC50 [4] was > 10 µM, the IC50 [7] was 0.123 µM and the Activity [8] was 2.62%.
